In the library only some 2.5% were active in any assay of this set; here they are far more common.
PHOSPHO1 block = PubChem AID 1565 | recombinant PHOSPHO1, absorbance phosphatase assay | inhibition, % at 13.3 µM | 290,000 tested, 1.1% active; in the data active means inhibition above about 60%
Tb hexokinase = Trypanosoma brucei hexokinase 1 inhibitors, primary screen, biochemical, G6PDH-coupled NADH absorbance, MLSCN library. AID 1430, 2008. hexokinase 1 [Trypanosoma brucei]. inhibition, % at 10 µM. recombinant TbHK1, G6PDH-coupled NADH A340. 220,000 tested, 0.11% active;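 active means inhibition of 50% or more in the single-dose primary screen; inactive means inhibition below 50%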
PfG6PD inh = PfG6PD enzyme inhibitors, primary screen, biochemical, fluorescence intensity, uHTS. inhibition, % at 20 µM. PfGluPho enzyme, NADPH resazurin-diaphorase fluorescence. 350,000 tested, 0.78% active. AID 504690, 2011;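 active means inhibition reaching at least a set limit at 20 µM in the primary screen, cut at about 59% in these data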;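 further: 0% = DMSO wells with substrate and 100% = DMSO wells lacking glucose-6-phosphate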
EP2 antag = human EP2 receptor antagonists, primary screen, TR-FRET cAMP, C6 glioma cells | Prostaglandin E2 receptor EP2 subtype (Homo sapiens), P43116 | C6 glioma cells expressing human EP2; cells stimulated with saturating PGE2 | inhibition, % at 25 µM | 260,000 tested, 0.52% active;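 active means percent inhibition above 40 after rounding to a whole number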;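 further: rat C6 glioma host cells with rolipram phosphodiesterase inhibitor present; the protocol text gives 20 µM as final concentration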
HKDC1 inhibitor = HKDC1 hexokinase inhibitors, primary screen, biochemical, fluorescence, uHTS | Q2TB90 | recombinant HKDC1, G6PDH/diaphorase resazurin coupled fluorescence | inhibition, % at 20 µM | 340,000 tested, 0.16% active;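 active means inhibition above about 35% when tested at 20 µM, limit read from the data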;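 further: plate controls were DMSO wells with enzyme for no effect and DMSO wells lacking enzyme for full effect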
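Test system: Recombinant HKDC1 (HK5) hexokinase enzyme, produced in-house | Input: HKDC1 at 5 µg/mL | Buffer or medium: Tris pH 8.0 buffer with MgCl2, Tween-20, BSA, BME | Schedule: 90 min reaction incubation at room temperature, dark | Technique: Resazurin-to-resorufin fluorescence via G6PDH and diaphorase coupling, 525/613 nm | Controls: DMSO wells with and without enzyme mix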
EP2 modulator = EP2 receptor modulators, cAMP readout, primary screen, cell-based, HTRF cAMP, PGE2 stimulation. EP2-expressing cells, cAMP HTRF FRET, PGE2 co-stimulation. induction, % at 25 µM. 260,000 tested, 0.83% active. AID 940, 2007;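 active means compounds whose cAMP rise, as percent of the full-agonist control response, exceeds 60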;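 further: rat C6 glioma line stably carrying human EP2 under a CMV promoter; the protocol text gives 20 µM as final concentration; 100% = response of wells given 1 µM PGE2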
The depositor's hits bear a star; . = not tested or not shown.

SMILES | PHOSPHO1 block | Tb hexokinase | PfG6PD inh | EP2 antag | HKDC1 inhibitor | EP2 modulator
Oc1ccccc1-c1n[nH]c(=S)n1Cc1ccco1 | 94.5* | -1.6 | 34.4 | 8.3 | -6.7 | 5.3
c1ccc(C[n+]2csc3ccccc32)cc1 | 56.5 | 2.4 | 61.6* | 7.4 | -4.7 | 32.4
CCOc1ccc(C(=O)NCC(=O)OCc2cc([N+](=O)[O-])cc3c2OCOC3)cc1OCC | -2.1 | -1.5 | 10.6 | 7.1 | -9.1 | 11.7
O=C(Nc1ccc(Cl)cc1)c1sccc1-n1cccc1 | 53.2 | 1.8 | 12.0 | -0.9 | 4.1 | 62.6*
Oc1ccc(N2CCN(c3ncnc4sc5c(c34)CCC5)CC2)cc1 | 75.2* | -9.0 | 62.3* | 10.8 | 6.5 | -15.1
Cc1ccccc1NC1=C/C(=N\S(=O)(=O)c2cccs2)c2ccccc2C1=O | 1.0 | -7.0 | 99.3* | 18.7 | 62.6* | -37.0
N#CCCn1c(SCC(=O)N2CCN(S(=O)(=O)c3ccccc3)CC2)nc2ccccc21 | 85.7* | 2.5 | 12.0 | 8.9 | -2.5 | -3.9
CNC(=S)N/N=C/c1ccc(N(C)C)cc1 | 60.8* | -87.5 | 10.7 | 13.9 | -1.6 | -13.6
CCCC(=O)Nc1nc(C)c(-c2csc(Nc3ccccc3OC)n2)s1 | 86.5* | -10.4 | 20.1 | 6.8 | -2.4 | 29.3
OCCCc1n[nH]c(=S)n1-c1ccccc1 | 32.4 | 0.4 | 1.9 | 2.6 | -4.8 | 21.4
CCOC(=O)CSc1nc2c(c(=O)[nH]c(=O)n2C)n1C/C=C(/C)Cl | 80.8* | 37.6 | 49.4 | 8.0 | -2.9 | -5.0
COc1cccc(C(=O)N2CC=C[C@H]2C(=O)NC2CC2)c1 | . | . | . | . | . | 6.7
O=C(O)CCCN1C(=O)/C(=C\C(Cl)=C\c2ccccc2)SC1=S | 43.7 | . | -12.6 | . | 43.6* | .
Cc1cccc2cc(CN(CCN3CCOCC3)C(=S)NCC3CCCO3)c(=O)[nH]c12 (stereo not drawn) | . | . | . | 7.7 | . | -9.6
O=C(CN1CCOCC1)N/N=C/c1ccccc1 | 60.0* | -0.4 | 0.7 | 3.1 | -6.2 | -24.4
Cc1ccc(S(=O)(=O)C(C#N)c2nc3ccccc3nc2N2CCN(C)CC2)cc1 (stereo not drawn) | -17.0 | -10.1 | -11.0 | 8.8 | -5.2 | 32.2
O=C(NCCN1CCc2ccccc21)C1(c2ccccc2F)CC1 | . | . | . | 4.5 | . | -83.5
COC(=O)c1cc(S(=O)(=O)NCc2ccc3c(c2)OCO3)cn1C | 64.0* | . | 5.6 | . | -5.5 | .
COc1ccc(CCNCc2ccc(OCC(=O)N3CCCCC3)c(OC)c2)cc1OC | 42.1 | 11.1 | -10.6 | 7.1 | -7.1 | 20.6
O=C(COc1ccccc1-c1ccccc1)NN=C1CCCC1 | 60.9* | -2.1 | -16.0 | 4.0 | 9.5 | 7.4
CC(=O)c1nnn(-c2ccc(F)cc2)c1NCc1cccc(F)c1 | . | . | . | . | . | -65.1
C=CCn1c(SCc2ccc(F)cc2)nc2c1c(=O)[nH]c(=O)n2C | 8.6 | 3.3 | 15.7 | 10.4 | 2.0 | 6.8
S=c1[nH]nc(-c2ccccc2)n1C1C=CCCC1 (stereo not drawn) | 91.5* | 7.6 | 49.0 | 6.7 | -1.2 | 26.4
Cc1cc(N2CCCCC2)nc(NCc2ccccc2)n1 | 37.9 | 8.1 | -9.4 | 32.2 | -1.9 | -38.2
CCOc1ccc2c(c1)C(C)=CC(C)(C)N2S(=O)(=O)c1ccc(F)cc1 | 46.0 | . | -0.9 | . | 4.7 | .
SMILES | PHOSPHO1 block | Tb hexokinase | PfG6PD inh | EP2 antag | HKDC1 inhibitor | EP2 modulator
COc1ccc2c(c1)c1ccc3c(c1n2C)C(=O)C=CC3=O | -3.6 | -25.3 | 55.5 | 62.5* | -0.8 | -36.3
Cc1ccc(NC(=O)N(Cc2cc3ccc(C)c(C)c3[nH]c2=O)C2CCCC2)cc1 | . | . | . | 18.5 | . | -7.5
COc1ccc(CCNC(=O)c2ccc(-c3ccccc3Cl)o2)cc1OC | . | . | . | 62.3* | . | -87.3
COc1ccc(-n2c(SCC(=O)Nc3cccc(O)c3)nnc2-c2cccnc2)cc1 | . | . | . | 6.6 | . | 14.3
COc1cccc(NC(=S)NC2CC3CCCC(C2)N3C2CC2)c1 (stereo not drawn) | . | . | . | 23.1 | . | -82.1
COc1cccc2ccc(CN(CCCn3ccnc3)Cc3ccc(C)s3)nc12 | . | . | . | 3.8 | . | -10.6
COC(=O)C1=C(C)NC2=C(C(=O)CC(c3ccc(OC)c(OC)c3)C2)C1c1ccc(C)o1 (stereo not drawn) | . | . | . | 16.2 | . | -29.4
CCOC(=O)c1ccc(NC(=O)C2CCN(C(=O)c3ccc(OC)c(OC)c3)CC2)cc1 | -22.9 | -7.1 | -6.1 | 2.4 | -4.3 | -2.3
Cc1ccc2c(nc3s/c(=C/c4cccs4)c(=O)n32)c1C | 26.9 | . | 11.8 | . | -5.2 | .
O=C(CSc1cccc2cccnc12)N/N=C/c1cccc(O)c1 | 31.7 | 2.3 | 6.2 | 13.9 | -1.2 | -65.2
CCCn1c(SCC(=O)c2cc(C)n(-c3cc(C)on3)c2C)n[nH]c1=O | . | . | 39.9 | . | 0.0 | .
CCOC(=O)Cc1csc(NC(=O)Cc2ccccc2)n1 | -3.4 | -1.7 | -15.6 | 4.8 | -4.6 | -8.0
C=C(C)Cn1c(SCc2ccc(Cl)cc2)nc2c1c(=O)[nH]c(=O)n2C | . | . | . | 11.9 | . | 70.8*
Cc1ccc(S(=O)(=O)C(C#N)c2nc3ccccc3nc2N2CCCCC2)cc1 (stereo not drawn) | 93.2* | . | . | . | . | .
CC1(C)Cc2c(c(N3CCOCC3)nc3sc4c(=O)[nH]cnc4c23)CS1 | 108.2* | 3.5 | -12.4 | 9.3 | 8.2 | -32.6
O=C(NC(=S)NCc1ccccc1)c1cccs1 | 17.4 | . | -3.5 | . | -1.4 | .
C[N+](C)(C)CCC(=O)N1C/C(=C/c2ccccc2)C(=O)/C(=C\c2ccccc2)C1 | . | . | 37.8 | . | 15.2 | .
N=c1c(C(=O)NC2CCCCC2)cc2c(=O)n3ccccc3nc2n1Cc1ccc(F)cc1 | 31.9 | . | 15.5 | . | -3.0 | .
c1ccc(-c2nnc(CN3CCN(C(c4ccccc4)c4ccccc4)CC3)o2)cc1 | -16.4 | -9.2 | -13.4 | 9.7 | 0.1 | 61.3*
FC(F)Oc1ccc(NC(=S)NCc2ccccc2)cc1 | -1.0 | 2.9 | 4.2 | 6.4 | -5.6 | -16.8
O=C(O)CSc1nc2ccccc2s1 | 2.1 | -3.9 | -25.6 | 6.8 | -2.1 | -8.1
COc1ccc(OCc2cc(C(=O)N(C)C3CCOCC3)no2)c2ccccc12 | 61.6* | . | 27.2 | . | 11.3 | .
CN(C)c1ccc(NC(=O)COC(=O)CCC(=O)c2ccc(F)cc2)cc1 | 99.7* | -1.0 | 8.5 | 8.2 | -5.4 | 2.2
CCOC(=O)c1c(C)[nH]c(C)c1C(=O)COC(=O)/C=C/c1ccc(OC)cc1 | . | . | 23.5 | . | 1.1 | .
Cc1ccc2nc(NCc3ccco3)c(C=NCc3ccco3)c(=O)n2c1 | 17.2 | -9.1 | -18.2 | 7.6 | -6.4 | 63.2*
CN1Cc2c(N3CCOCC3)nc(SCc3ccccc3)c(C#N)c2CC1(C)C | 80.4* | -21.2 | 4.3 | 2.7 | 3.7 | 16.9
COc1cc(OC)c(C2NC(=S)NC(C)=C2C(=O)Nc2ccc(C)cc2)cc1OC (stereo not drawn) | . | . | . | 7.1 | . | -9.0
